Data set [1] concerns Microglia. The data set can be described thus: Cytotoxicity against Sprague-Dawley rat microglial cells assessed as effect on cell viability at 1 to 20 uM incubated for 24 hrs by MTT assay. The format is toxicity, cell-based. The note with it: dose 1-20 µM. The method in brief: (§1)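 Primary rat microglia, 6×10^4 cells/well, switched to serum-free medium 1 h before 24 h exposure (1–20 μM, DMSO ≤0.1%). MTT 0.18 mg/mL for 4 h at 37 °C, formazan dissolved in DMSO, absorbance 570 nm (reference 630 nm). Vehicle-treated cells = 100% viability.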

Data set [2] is described as follows: Effect on TNF-alpha release in Sprague-Dawley rat microglial cells at 20 uM by ELISA. The format is toxicity, cell-based. The note with it: microglia. The method in brief:
(§2)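 Primary cortical rat microglia in DMSO (≤0.1%) or vehicle for 1 h, then 100 ng/mL LPS for 24 h. TNF-α and IL-1β in culture medium by ELISA against standard curves (pg/mL), expressed as % of LPS-stimulated cultures. Mean ± SEM of 3 independent experiments; one-way ANOVA, Holm-Sidak test.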
A general note: ELISA stands for enzyme-linked immunosorbent assay.

The nature of data set [3]: Effect on IL-1 beta release in Sprague-Dawley rat microglial cells at 20 uM by ELISA. The data set is classed as toxicity, cell-based. The note with it: microglia. The gist of the method:
as §2

Data set [4] has as its system Microglia. The data set can be described thus: Antiinflammatory activity against Sprague-Dawley rat microglial cells assessed as inhibition of LPS-induced TNF-alpha production at 1 to 20 uM pretreated with compound for 1 hr followed by LPS stimulation for 24 hrs by ELISA. The format is functional, cell-based. The note with it: dose 1-20 µM, time 25.0 hrs. The gist of the method: as §2

The subject of data set [5] is Microglia. Put plainly: Antiinflammatory activity against Sprague-Dawley rat microglial cells assessed as inhibition of LPS-induced IL-1 beta production at 1 to 20 uM pretreated with compound for 1 hr followed by LPS stimulation for 24 hrs by ELISA. The note with it: dose 1-20 µM, time 25.0 hrs. The data set is classed as functional, cell-based. The method in brief: as §2

Data set [6] deals with Microglia. Put plainly: Antiinflammatory activity against Sprague-Dawley rat microglial cells assessed as downregulation of TNF-alpha mRNA expression at 10 uM pretreated with compound for 1 hr followed by LPS stimulation for 6 hrs by real-time PCR analysis. The format is functional, cell-based. The note with it: time 7.0 hrs. The gist of the method: (§3)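 Primary cortical microglia (postnatal day 1 rat pups, shaken off mixed glial cultures, ~97% Iba1-positive). Compound (DMSO ≤0.1%) for 1 h, then 100 ng/mL ultra-pure E. coli LPS for 6 h. QIAzol RNA extraction, SuperScript IV reverse transcription, real-time PCR. Mean ± SEM, n = 3 in triplicate; one-way ANOVA, Holm-Sidak test.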
(Real-time PCR tracks product formation cycle by cycle.)

In data set [7] the test system is Microglia. The data set can be described thus: Antiinflammatory activity against Sprague-Dawley rat microglial cells assessed as downregulation of IL-1 beta mRNA expression at 10 uM pretreated with compound for 1 hr followed by LPS stimulation for 6 hrs by real-time PCR analysis. The format is functional, cell-based. The note with it: time 7.0 hrs. The method in brief: as §3

Data set [8] has as its system Microglia. Put plainly: Antiinflammatory activity against Sprague-Dawley rat microglial cells assessed as downregulation of NLRP3 mRNA expression at 10 uM pretreated with compound for 1 hr followed by LPS stimulation for 6 hrs by real-time PCR analysis. The format is functional, cell-based. The note with it: time 7.0 hrs. The gist of the method:
as §3

For data set [9], the system named is SH-SY5Y. The data set can be described thus: Cytotoxicity against human SH-SY5Y cells assessed as effect on cell viability at 1.25 to 40 uM incubated for 24 hrs by MTT assay. The format is toxicity, cell-based. The note with it: dose 1.25-40 µM. The gist of the method:
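SH-SY5Y, 2×10^4 cells/well, grown 24 h then exposed 24 h (1.25–40 μM) at 37 °C, 5% CO2. MTT 0.5 mg/mL in HBSS for 2 h, washed, formazan dissolved in isopropanol, read at 570 nm (reference 690 nm).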

The test system of data set [10] is SH-SY5Y. The data set can be described thus: Antioxidant activity in human SH-SY5Y cells assessed as increase in intracellular GSH level at 2.5 uM incubated for 24 hrs by […] fluorescence analysis. The format is functional. The gist of the method:
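SH-SY5Y (2×10^4 cells/well) grown 24 h, then exposed to 2.5 μM for 24 h at 37 °C. Fluorescent probe added 30 min at 37 °C; read at ex 355/em 460 nm. GSH (μM) from a GSH standard curve. Mean ± SEM of three experiments; one-way ANOVA with Dunnett's test.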

Data set [11] relates to SH-SY5Y. The data set can be described thus: Antioxidant activity in human SH-SY5Y cells assessed as reduction in intracellular ROS formation at 2.5 uM incubated for 24 hrs followed by incubation with t-BuOOH for 30 mins by H2DCF-DA staining based fluorescence analysis. The note with it: time 24.5 hrs. The format is functional. The method in brief:
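SH-SY5Y (2×10^4 cells/well) exposed to 2.5 μM for 24 h, loaded with H2DCF-DA 30 min at room temperature, probe removed, then challenged with 50 μM t-BuOOH 30 min at room temperature. Fluorescence ex 485/em 535 nm, expressed as % ROS increase. Three independent experiments; one-way ANOVA with Dunnett's test.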

Data set [12] has as its target Keap1/Nrf2 (Homo sapiens) (UniProt Q16236+Q14145). Put plainly: Activation of Keap1/Nrf2 in human SH-SY5Y cells assessed as Nrf2 nuclear translocation by measuring increase in nuclear to cytosolic Nrf2 ratio at 2.5 uM incubated for 3 hrs by western blot analysis. The format is cell-based. The method in brief:
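SH-SY5Y seeded 2×10^6 cells/dish, grown 24 h, then exposed 3 h at 37 °C, 5% CO2. Nuclear and cytosolic fractions immunoblotted for Nrf2, membranes stripped and reprobed for β-actin and lamin B1 as loading references. Mean ± SEM of three independent experiments; one-way ANOVA with Dunnett's test.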

The target in data set [13] is Amyloid-beta precursor protein (Homo sapiens) (UniProt P05067). Put plainly: Anti-oligomeric activity against Abeta42 (unknown origin) assessed as depletion of the formation of toxic HMW Abeta42 oligomers at 5 uM measured at day 7 from sample solubilization by capillary electrophoresis assay. The note with it: time 7.0 day. The method in brief: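 Aβ42 stock diluted to 221 μM in 20 mM sodium phosphate pH 7.4 containing compound (ethanol stocks 1.53 mM). Capillary electrophoresis: BGE 80 mM sodium phosphate pH 7.4, 30 mbar × 3 s hydrodynamic injection, +12 kV, 25 °C, 200 nm detection. Oligomers assigned by effective mobility; HMW oligomer peak quantified semiquantitatively as normalised area %.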

Data set [14] relates to Microglia. The data set can be described thus: Cytotoxicity against Sprague-Dawley rat microglial cells assessed as decrease in cell viability at 20 uM incubated for 24 hrs by MTT assay. The data set is classed as toxicity, cell-based. The gist of the method:
as §1
Background: Tetrazolium assays rely on reduction of a dye to a coloured formazan, in cell work by metabolically active cells.

Data set [15] can be described thus: Effect on TNF-alpha release in Sprague-Dawley rat microglial cells at 10 uM by ELISA. The data set is classed as toxicity, cell-based. The note with it: microglia. The gist of the method:
as §2

The nature of data set [16]: Effect on IL-1 beta release in Sprague-Dawley rat microglial cells at 10 uM by ELISA. The data set is classed as toxicity, cell-based. The note with it: microglia. The method in brief: as §2
Data set [17] deals with Microglia. Put plainly: Antiinflammatory activity against Sprague-Dawley rat microglial cells assessed as inhibition of LPS-induced TNF-alpha production at 1 to 10 uM pretreated with compound for 1 hr followed by LPS stimulation for 24 hrs by ELISA. The data set is classed as functional, cell-based. The note with it: dose 1-10 µM, time 25.0 hrs. The method in brief: as §2

Data set [18] concerns Microglia. The data set can be described thus: Antiinflammatory activity against Sprague-Dawley rat microglial cells assessed as inhibition of LPS-induced IL-1 beta production at 1 to 10 uM pretreated with compound for 1 hr followed by LPS stimulation for 24 hrs by ELISA. The data set is classed as functional, cell-based. The note with it: dose 1-10 µM, time 25.0 hrs. The method in brief: as §2

Molecules are shown by their SMILES. Active and inactive are the calls of the source. No cut-off for these calls is given here.

Amyloid-beta precursor protein (Homo sapiens), sequence (P05067 whole entry): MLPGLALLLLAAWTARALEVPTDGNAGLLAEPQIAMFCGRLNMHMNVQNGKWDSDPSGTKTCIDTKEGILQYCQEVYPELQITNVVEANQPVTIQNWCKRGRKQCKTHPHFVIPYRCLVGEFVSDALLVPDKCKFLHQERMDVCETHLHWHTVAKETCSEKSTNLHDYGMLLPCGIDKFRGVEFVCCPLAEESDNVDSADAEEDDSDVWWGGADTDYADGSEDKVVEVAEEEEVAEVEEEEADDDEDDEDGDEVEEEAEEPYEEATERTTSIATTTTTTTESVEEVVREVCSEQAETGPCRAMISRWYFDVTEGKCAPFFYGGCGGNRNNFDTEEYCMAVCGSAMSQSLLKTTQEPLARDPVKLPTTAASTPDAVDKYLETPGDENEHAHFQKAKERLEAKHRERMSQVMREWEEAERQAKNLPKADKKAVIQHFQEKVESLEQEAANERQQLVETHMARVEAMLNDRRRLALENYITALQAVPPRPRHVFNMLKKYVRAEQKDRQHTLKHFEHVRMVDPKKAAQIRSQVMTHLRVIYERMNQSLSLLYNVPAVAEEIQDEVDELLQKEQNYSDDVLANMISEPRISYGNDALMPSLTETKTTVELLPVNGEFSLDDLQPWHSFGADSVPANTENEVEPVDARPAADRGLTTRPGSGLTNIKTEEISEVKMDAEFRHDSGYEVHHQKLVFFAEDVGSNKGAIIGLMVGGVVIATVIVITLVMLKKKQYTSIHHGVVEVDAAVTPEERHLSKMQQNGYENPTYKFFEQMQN
Keap1/Nrf2 (Homo sapiens), sequence (Q14145 whole entry, looked up): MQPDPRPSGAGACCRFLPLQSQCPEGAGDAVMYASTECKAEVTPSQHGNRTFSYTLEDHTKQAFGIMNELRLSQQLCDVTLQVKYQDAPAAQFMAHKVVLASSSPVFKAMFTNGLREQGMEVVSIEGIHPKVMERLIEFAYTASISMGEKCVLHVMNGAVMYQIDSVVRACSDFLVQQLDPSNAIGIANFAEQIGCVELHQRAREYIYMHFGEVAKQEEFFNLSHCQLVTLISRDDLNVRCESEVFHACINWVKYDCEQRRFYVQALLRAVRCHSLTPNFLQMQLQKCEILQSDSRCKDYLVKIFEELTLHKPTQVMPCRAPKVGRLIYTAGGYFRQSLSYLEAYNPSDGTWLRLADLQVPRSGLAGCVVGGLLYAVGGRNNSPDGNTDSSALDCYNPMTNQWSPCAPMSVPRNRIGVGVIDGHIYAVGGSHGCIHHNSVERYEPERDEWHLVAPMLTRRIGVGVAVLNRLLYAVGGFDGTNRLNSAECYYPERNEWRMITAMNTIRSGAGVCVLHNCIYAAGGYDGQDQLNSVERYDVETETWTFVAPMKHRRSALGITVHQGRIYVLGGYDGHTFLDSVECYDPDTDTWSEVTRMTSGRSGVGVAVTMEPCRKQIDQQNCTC
Keap1/Nrf2 (Homo sapiens), sequence (Q16236 whole entry, looked up): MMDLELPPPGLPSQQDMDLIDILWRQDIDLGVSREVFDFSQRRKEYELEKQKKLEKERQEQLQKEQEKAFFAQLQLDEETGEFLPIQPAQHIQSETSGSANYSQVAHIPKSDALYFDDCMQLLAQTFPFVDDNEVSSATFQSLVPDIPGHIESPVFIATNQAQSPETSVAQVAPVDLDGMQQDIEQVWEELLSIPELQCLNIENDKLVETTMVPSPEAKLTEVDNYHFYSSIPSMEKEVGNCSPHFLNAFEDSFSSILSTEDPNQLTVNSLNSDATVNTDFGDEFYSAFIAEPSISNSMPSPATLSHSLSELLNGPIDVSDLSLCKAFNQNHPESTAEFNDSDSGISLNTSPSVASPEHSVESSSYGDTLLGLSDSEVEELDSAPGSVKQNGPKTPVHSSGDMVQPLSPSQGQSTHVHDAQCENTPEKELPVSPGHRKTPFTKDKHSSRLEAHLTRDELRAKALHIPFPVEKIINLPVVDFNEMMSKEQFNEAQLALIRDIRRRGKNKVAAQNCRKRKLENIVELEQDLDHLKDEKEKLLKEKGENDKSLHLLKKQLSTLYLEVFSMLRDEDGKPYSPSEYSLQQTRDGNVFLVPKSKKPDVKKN

As for `COc1ccc(/C=C/C(=O)/C=C(O)/C=C/c2ccc(OC)cc2)cc1`, the Activity result (in the data set with Microglia [1]; in data set [2]; in [3]; with SH-SY5Y [9]) was “Non-Toxic” in each case. In addition, the result in the data set with Microglia [4], with Microglia [5], with Microglia [6], in the data set with Microglia [7], in the data set with Microglia [8] and with SH-SY5Y [10] was inactive. Moreover, the result (in the data set with SH-SY5Y [11]; in [12]; in [13]) was inactive.

As to `CCOC(=O)C/C(C(=O)/C=C/c1ccc(OC)cc1)=C(O)\C=C\c1ccc(OC)cc1`, the Activity result (in the data set on Microglia [1]; in [2]; in data set [3]; in the data set on SH-SY5Y [9]) was “Non-Toxic” each time. For the same molecule, the outcome in the data set with Microglia [4], in the data set on Microglia [5], in the data set on Microglia [6], in the data set on Microglia [7], in the data set on Microglia [8] and in the data set on SH-SY5Y [10] was Active. The inhibition (as a rule, the share of the control response that was lost under treatment) at 2.5 µM with SH-SY5Y [11] was 38%. For the same molecule, the result in [12] and in [13] was inactive.

As to `COc1cc(/C=C/C(=O)CC(=O)/C=C/c2ccc(O)c(OC)c2)ccc1O` [CURCUMIN], the Activity result was “Toxic” in the data set with Microglia [14], “Non-Toxic” in [15] and “Non-Toxic” in data set [16]. Also, the result (with Microglia [17]; in the data set on Microglia [18]; with Microglia [6]; in the data set on Microglia [7]; in the data set with Microglia [8]; in [13]) was Active.

In the case of `COc1ccc(/C=C/C(=O)/C(CC(=O)OC(C)(C)C)=C(O)/C=C/c2ccc(OC)cc2)cc1`, the Activity result in the data set on Microglia [14] is “Toxic”; in data set [15] it was “Non-Toxic”; in [16], “Non-Toxic”. Besides, the outcome in the data set with Microglia [17] and in the data set on Microglia [18] was Active.

Consider `COc1ccc(/C=C/C(=O)/C(CC(=O)O)=C(O)/C=C/c2ccc(OC)cc2)cc1` (mixture of isomers), for which the Activity entry (with Microglia [1]; in [2]; in data set [3]) was “Non-Toxic” throughout. For the same molecule, the outcome in the data set with Microglia [4] and in the data set on Microglia [5] was inactive.

(Values after ChEMBL document CHEMBL5321214, “Targeting the multifaceted neurotoxicity of Alzheimer's disease by tailored functionalisation of the curcumin scaffold” (Eur J Med Chem, 2023).)
